Compound activity: PubChem, Johns Hopkins Ion Channel Center
In the library only some 3.7% were active in any assay of this set; here they are far more common.
KCNQ1 inh: blocks the human KCNQ1 potassium channel; P51787; B-score at 10 µM; 310,000 tested, 1.3% active; CHO-K1 KCNQ1, FluxOR thallium flux fluorescence; hits give high values; AID 2642;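 active = compounds whose thallium flux B-score, printed positive for inhibition, exceeds three library SD while starting fluorescence stays within three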;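 also: channel opened by potassium depolarization with thallium stimulus after 20 min compound exposure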
Target sequence (P51787 whole entry, looked up): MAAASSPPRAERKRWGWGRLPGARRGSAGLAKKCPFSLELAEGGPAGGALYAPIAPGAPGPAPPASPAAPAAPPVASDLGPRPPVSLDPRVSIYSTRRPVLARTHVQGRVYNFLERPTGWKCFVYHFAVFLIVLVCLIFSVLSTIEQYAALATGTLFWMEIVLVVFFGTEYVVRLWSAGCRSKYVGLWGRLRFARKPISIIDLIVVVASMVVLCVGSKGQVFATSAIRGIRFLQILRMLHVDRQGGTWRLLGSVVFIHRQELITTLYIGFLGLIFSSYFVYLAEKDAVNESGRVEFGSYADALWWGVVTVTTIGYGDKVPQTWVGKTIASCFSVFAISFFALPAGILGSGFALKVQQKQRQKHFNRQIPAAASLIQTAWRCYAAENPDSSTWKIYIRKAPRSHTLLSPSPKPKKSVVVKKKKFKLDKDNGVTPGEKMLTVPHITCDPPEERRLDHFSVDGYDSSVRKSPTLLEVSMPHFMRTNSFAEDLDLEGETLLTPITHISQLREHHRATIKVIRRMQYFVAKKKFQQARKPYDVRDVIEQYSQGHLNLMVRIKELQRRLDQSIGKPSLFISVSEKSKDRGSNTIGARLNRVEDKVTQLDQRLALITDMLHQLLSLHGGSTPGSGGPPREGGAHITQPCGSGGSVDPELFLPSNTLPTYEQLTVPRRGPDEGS
KCNQ1 pot: potentiators or activators of human KCNQ1 potassium channel; P51787; CHO-K1 KCNQ1, thallium flux FluxOR fluorescence; hits give high values; B-score at 10 µM; 310,000 tested, 0.35% active;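 active = fluorescence ratio B-score, a plate-corrected score, at least three library SD, with initial intensity B-score within 5 SD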
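Test system: CHO-K1 cells stably expressing KCNQ1 / Medium: assay buffer / Also added: depolarizing K+/Tl+ stimulus, K2SO4 and Tl2SO4 each 12.5 mM in 5x stock / Incubation: 90 min dye loading and 20 min compound exposure, both at room temperature / Signal: thallium influx via FluxOR fluorescence, kinetic imaging / Evaluation: B score of baseline-normalized fluorescence ratio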
KCNK3 inh: human KCNK3 channel inhibition, primary screen. O14649. CHO-KCNK3 thallium flux, FluxOR fluorescence; hits give low values. B-score at 10 µM. 340,000 tested, 0.84% active;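 active = B-score under library mean minus 4 SD, starting fluorescence ratio at most library mean plus 5 SD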;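 also: more negative B-score means stronger inhibition of thallium flux through KCNK3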
Kir21 inh: blocks the mouse Kir2.1 inward-rectifier potassium channel; B-score at 10 µM; HEK293-Kir2.1, FluxOR thallium flux fluorescence; hits give low values; 310,000 tested, 0.85% active; P35561;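 active = fluorescence ratio B-score at or below minus 3 SD of library scores, with starting-brightness B-score within 2 SD, cut at about -4.2 in these data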;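 also: channel flux triggered by added potassium and thallium sulfate stimulus; B-score of peak minus minimum fluorescence over baseline after thallium stimulus; more negative B-score means stronger Kir2.1 block with less thallium influx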
KCNK9 inh: blocks the human KCNK9 two-pore domain potassium channel; AID 488922; Q9NPC2; HEK293 KCNK9, FluxOR thallium flux fluorescence; hits give low values; B-score at 10 µM; 310,000 tested, 1.2% active;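 active = ratio B-score over 3 SD below the library mean, with starting fluorescence within 5 SD of its mean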;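 also: negative B-score means less thallium flux so channel inhibition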
hERG protect: hERG (human) protection from proarrhythmic block | Q12809 | CHO-hERG, FluxOR thallium flux, dofetilide IC70 present | activation (rescue from dofetilide block), less the hit threshold, % at 10 µM | 310,000 tested, 0.51% active;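 active = activation above the mean of controls blocked by dofetilide plus 5 SD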;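 also: thallium influx through hERG after potassium depolarization seen as dye fluorescence rise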
KCNK9 inh conf: confirmation of human KCNK9 potassium channel inhibitors | HEK293 KCNK9 cells, FluxOR thallium flux fluorescence | inhibition, % at 10 µM | AID 492992 | shares compounds with KCNK9 inh | 4,900 tested, 43% active;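 active = thallium signal inhibited by more than 5 SD of the compound-free buffer control wells, on both duplicate plates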
Kir2-1 spec: mouse Kir2.1 off-target activity of KCNK9 modulators; Kir2.1 cells, FluxOR thallium flux fluorescence; AID 492993; 4,900 tested, 4% active; inhibition, % at 10 µM; shares compounds with KCNK9 inh;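 active = thallium signal drop more than 5 SD beyond the mean of the no-compound control wells, seen in both duplicate plates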;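 also: signal is fluorescence rise after thallium addition divided by baseline fluorescence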
HEK293 Tl ctr: second check of KCNK9 modulator effects in non-induced HEK293 cells; shares compounds with KCNK9 inh; FluxOR thallium flux; inhibition, % at 10 µM; 4,900 tested, 40% active; AID 492997;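 active = thallium signal drop beyond 5 SD of the untreated control mean, on both duplicate plates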
Of the large screens only hits and unclear results are named; the others gave an inactive call (follow-up assays come after a bar, where shown).

CCOC(=O)N1CCN(C(=O)/C(=C/c2cccc3ccccc23)NC(=O)c2ccc(OC)c(OC)c2)CC1	none
Cn1c(NC(=O)c2ccccc2)c(-c2ccccn2)c(=O)c2ccccc21	none
O=C1c2ccccc2S(=O)(=O)c2cc(C(=O)N3CCC(N4CCCC4)CC3)ccc21	none
CN(C)CC/C=C1\c2ccccc2COc2ccccc21	none
O=C(CSc1nc2ccccc2c(=O)n1-c1ccccc1)N1CCCc2ccccc21	none | KCNK9 inh conf inactive | Kir2-1 spec inactive | HEK293 Tl ctr inactive
CC(C)(C)n1nnnc1C(c1cccc(C#N)c1)N1CCC(Cc2ccccc2)CC1 (stereo unspecified)	KCNK3 inh -11, KCNK9 inh -18 | KCNK9 inh conf 60% | Kir2-1 spec inactive | HEK293 Tl ctr 34%
NS(=O)(=O)c1cccc(NC(=O)c2cccs2)c1	none
Cc1ccc(C)c(N(C(=O)c2ccco2)C(C(=O)NC2CCCC2)c2ccco2)c1 (stereo unspecified)	none
CN(Cc1ccccc1F)c1nc(-c2cccnc2)nc2ccccc12	KCNK9 inh -8.2 | KCNK9 inh conf 31% | Kir2-1 spec inactive | HEK293 Tl ctr 28%
Cc1ccc(COc2cccc3c2CCN(Cc2ccc(F)cc2)C3=O)cc1	KCNK9 inh -10 | KCNK9 inh conf 74% | Kir2-1 spec inactive | HEK293 Tl ctr 41%
COc1ccc(NC(=S)N(CCCN2CCOCC2)C(C)c2cc3ccccc3o2)cc1 (stereo unspecified)	none
O=C1c2ccccc2C(=O)N1CCC#Cc1ccc2cc(CCCO)oc(=O)c2c1	none (no result: KCNQ1 inh, KCNQ1 pot, Kir21 inh, KCNK9 inh, hERG protect)
CCCn1cc(CN2CCCC(C(=O)c3cccc(OC(C)C)c3)C2)c(C)n1 (stereo unspecified)	none | KCNK9 inh conf inactive | Kir2-1 spec inactive | HEK293 Tl ctr inactive
O=c1[nH]c2cccnc2n1-c1cccc([N+](=O)[O-])c1	none (no result: KCNK3 inh)
CC(C)Cc1nc(N2CCC(C(N)=O)CC2)c2nnn(Cc3ccccc3)c2n1	none
Cc1ccc(S(=O)(=O)N2c3ccccc3CC2C)cc1 (stereo unspecified)	none
COc1cccc(CNC(=O)C2CCN(S(=O)(=O)c3ccc4c(c3)CC(C)N4C(C)=O)CC2)c1 (stereo unspecified)	none
Cc1ccc(NC2(c3nnnn3-c3c(C)cccc3C)CCCCC2)cc1	KCNK9 inh -8.94 | KCNK9 inh conf 47.5% | Kir2-1 spec inactive | HEK293 Tl ctr 43.5%
O=C(CCCn1c(=S)[nH]c2ccccc2c1=O)NCCSCc1ccccc1	none
CCOc1ccc(-c2cc(NC(=O)c3c(F)cccc3F)c(C(=O)O)s2)cc1	none | KCNK9 inh conf inactive | Kir2-1 spec inactive | HEK293 Tl ctr inactive
COCCn1c(SCc2nnc(-c3ccccc3)o2)nc2sc3c(c2c1=O)CCC3	KCNK9 inh -11 | KCNK9 inh conf 37% | Kir2-1 spec inactive | HEK293 Tl ctr 32%
COCCOC(=O)C1=C(C)NC(C)=C(C(=O)OCCOC)C1/C=C/c1ccccc1OC	none | KCNK9 inh conf inactive | Kir2-1 spec inactive | HEK293 Tl ctr inactive
CCOC(=O)c1sc(-c2ccc(OC)cc2)cc1NC(C)=O	none | KCNK9 inh conf inactive | Kir2-1 spec inactive | HEK293 Tl ctr inactive
COc1cc(NS(=O)(=O)c2ccc(NC(=S)Nc3ccccc3)cc2)nc(OC)n1	none
O=C(CN1CCN(c2cccc(C(F)(F)F)c2)CC1)N(C1CC1)C1CCS(=O)(=O)C1 (stereo unspecified)	none (no result: KCNQ1 inh, KCNQ1 pot, Kir21 inh, KCNK9 inh, hERG protect)
COCCn1c(SCc2nc3ccccc3c(=O)[nH]2)nc2ccccc2c1=O	none
COC(=O)C(Cc1ccc(OC(=O)c2ccc(C)cc2)cc1)N1Cc2ccccc2C1=O (stereo unspecified)	none | KCNK9 inh conf inactive | Kir2-1 spec inactive | HEK293 Tl ctr inactive
COc1ccc(C(=O)NCC2(c3ccc(OC)c(OC)c3)CCCC2)c(OC)c1	none
COc1cccc(NC(=S)NNC(=O)c2ccccc2OC(F)F)c1	none
COc1ccc(-c2cnc3n2CCCCC3)cc1	none
Nc1[nH]n2c(=O)c3c(nc2c1N=Nc1ccc(Cl)cc1)CCCC3	KCNK9 inh -9.6 | KCNK9 inh conf 39% | Kir2-1 spec inactive | HEK293 Tl ctr inactive
Cc1sc2nc(SCc3ccc(C(=O)O)cc3)n(Cc3ccco3)c(=O)c2c1C	none | KCNK9 inh conf inactive | Kir2-1 spec inactive | HEK293 Tl ctr inactive
CCCN(CCC)S(=O)(=O)c1cccc(-c2csc(C)n2)c1	none | KCNK9 inh conf inactive | Kir2-1 spec 27.5% | HEK293 Tl ctr inactive
CCOc1ccc(N2C(=O)C3=C(C(c4ccc(Cl)cc4)=NCCN3)C2c2cccnc2)cc1 (stereo unspecified)	none
O=C(Nc1ccccc1)OCCCc1ccccc1	none | KCNK9 inh conf inactive | Kir2-1 spec inactive | HEK293 Tl ctr inactive
NS(=O)(=O)c1ccc(NC(=O)COC(=O)Cc2c[nH]c3ccccc23)cc1	none (no result: KCNQ1 inh, KCNQ1 pot, Kir21 inh, KCNK9 inh, hERG protect)
CCc1cc(-c2nc(N)ncc2-c2csc(C)n2)c(O)cc1OC	none
CC(=O)OC1CC(C)(C)N(OC(=O)CCCN2C(=O)c3ccccc3C2=O)C(C)(C)C1	none | KCNK9 inh conf inactive | Kir2-1 spec inactive | HEK293 Tl ctr inactive
CSc1nnnn1-c1c(C)cccc1C	none
CCOC(=O)NC(=O)CSc1nc(-c2ccc(C)c(C)c2)cn1-c1ccccc1	KCNK9 inh -8.16 | KCNK9 inh conf 41.5% | Kir2-1 spec inactive | HEK293 Tl ctr 36.0%
Cc1cccc(N2C(=O)CC(Sc3nc(C)c4c(n3)CCCC4)C2=O)c1 (stereo unspecified)	none
CN(CCCC(=O)NCCc1ccccc1)S(=O)(=O)c1ccc([N+](=O)[O-])cc1	none
N#Cc1cnc(NN)nc1	none
Cc1cc2nc(C3CCN(C(=S)NCCCOC(C)C)CC3)[nH]c2cc1C	none
COc1ccc(C(=O)C2CCCN(C(=O)c3cccs3)C2)cc1F (stereo unspecified)	none | KCNK9 inh conf inactive | Kir2-1 spec inactive | HEK293 Tl ctr inactive
CC1Sc2ccc(S(=O)(=O)CCC(=O)Nc3cc(F)ccc3F)cc2NC1=O (stereo unspecified)	none
Cc1ccc(Cl)cc1N1CCN(C(=O)CN(c2ccccc2)S(=O)(=O)N(C)C)CC1	KCNK9 inh -9 | KCNK9 inh conf 28% | Kir2-1 spec inactive | HEK293 Tl ctr 34%
Cc1ccc2cccc(N=Cc3c(C)[nH]n(-c4ccccc4)c3=O)c2n1	KCNK9 inh -10 | KCNK9 inh conf 47% | Kir2-1 spec inactive | HEK293 Tl ctr inactive
CCCn1c(C)cc(C(=O)COC(=O)c2ccc(Cl)c(S(=O)(=O)N3CCCC3)c2)c1C	KCNK9 inh -18 | KCNK9 inh conf 65% | Kir2-1 spec inactive | HEK293 Tl ctr inactive
